Active and inactive are the calls of the source. The rule behind the calls is not given here.
Key:
MDA-MB-468 [1] = test: Cytotoxicity against human MDA-MB-468 cells expressing Y1R assessed as reduction in cell viability treated for 8 hrs followed by culturing in proliferation medium for 72 hrs by resazurin assay; type: functional, cell-based
MDA-MB-468 [2] = test: Cytotoxicity against human MDA-MB-468 cells expressing Y1R assessed as reduction in cell viability at 10 uM treated for 8 hrs followed by culturing in proliferation medium for 72 hrs in presence of 10 equiv hY1R agonist, [F7,P34]-NPY by resazurin assay; type: functional, cell-based; details: time 80.0 hrs
In short: (§1)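 Breast cancer cells were exposed for 8 h at 37 °C in FCS-free medium to toxic agent together with 10 equiv of hY1R agonist [F7,P34]-NPY. Cells were then washed twice and grown 72 h in culture medium. Medium-treated cells with or without agonist were set at 100% and ethanol-treated cells at 0%. Triplicate, ≥2 independent experiments.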

[3] = Cytotoxicity against human HEK293 cells assessed as cell viability at >= 1 uM treated for 8 hrs followed by culturing in proliferation medium for 72 hrs by resazurin assay; type: toxicity, cell-based; details: read-out: Activity
In short: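 Seeding was 6000/well for MDA-MB-231, 10000 for T-47D, and 8000 for MDA-MB-468 and HEK293. After 24 h, cells got compound at 50 to 0.01 μM in FCS-free medium for 8 h at 37 °C, were washed twice, then kept 72 h in culture medium. Resazurin 10% (v/v) was added for 2 h at 37 °C and resorufin fluorescence read (ex 550/em 595 nm). Medium-only cells were set at 100% and 70% ethanol-treated cells at 0%.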

T47D = test: Cytotoxicity against human T47D cells expressing Y1R assessed as reduction in cell viability at 5 uM treated for 8 hrs followed by culturing in proliferation medium for 72 hrs in presence of 10 equiv hY1R agonist, [F7,P34]-NPY by resazurin assay; type: functional, cell-based; details: time 80.0 hrs
In short: as §1, with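 “medium. Viability was read by resazurin (10% v/v, 2 h, ex 550/em 595 nm).” for “medium.”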

MDA-MB-231 [4] = test: Cytotoxicity against human MDA-MB-231 cells expressing Y1R assessed as reduction in cell viability at 25 uM treated for 8 hrs followed by culturing in proliferation medium for 72 hrs in presence of 10 equiv hY1R agonist, [F7,P34]-NPY by resazurin assay; type: functional, cell-based; details: time 80.0 hrs; in short: as §1
T-47D (Homo sapiens) = test: Cytotoxicity against human T47D cells expressing Y1R assessed as reduction in cell viability treated for 8 hrs followed by culturing in proliferation medium for 72 hrs by resazurin assay
T47D (Homo sapiens) = test: as above
MDA-MB-231 [5] = test: Cytotoxicity against human MDA-MB-231 cells expressing Y1R assessed as reduction in cell viability treated for 8 hrs followed by culturing in proliferation medium for 72 hrs by resazurin assay

In the case of CN(Cc1cnc2nc(N)nc(N)c2n1)c1ccc(C(=O)N[C@@H](CCC(=O)O)C(=O)O)cc1 [METHOTREXATE], the IC50 (MDA-MB-468 [1]; read-out: IC50) is reported as 200 nM, the IC50 (MDA-MB-468 [1]; read-out: pIC50 (converted)) is reported as 200 nM and the Activity (MDA-MB-468 [2]) is reported as “Active”. For the same molecule, the viability at 80 h, 1 µM [3] was 65%, the Activity (T47D) was “Active” and the Activity (MDA-MB-231 [4]) was “Active”. The IC50 (T-47D (Homo sapiens)) was 501 nM, the IC50 (T47D (Homo sapiens)) was 500 nM and the IC50 (MDA-MB-231 [5]; read-out: IC50) was 15000 nM. It also gave an IC50 (MDA-MB-231 [5]; read-out: pIC50 (converted)) of 15800 nM.

— ChEMBL document CHEMBL5257021 (J Med Chem, 2016)
